Casp6 inh: blocks human caspase-6 cleavage activity. P55212. purified caspase-6, Z-VEID-R110 cleavage fluorescence. inhibition, % at 12.5 µM. actives 0.53% (n = 350,000);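 active = mean inhibition across replicates at least about 35%, with every replicate also reaching that limit, limit read from the data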;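 note: 0% = median of neutral control wells and 100% = no fluorescence left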
Target sequence (P55212 24-179 limits assumed): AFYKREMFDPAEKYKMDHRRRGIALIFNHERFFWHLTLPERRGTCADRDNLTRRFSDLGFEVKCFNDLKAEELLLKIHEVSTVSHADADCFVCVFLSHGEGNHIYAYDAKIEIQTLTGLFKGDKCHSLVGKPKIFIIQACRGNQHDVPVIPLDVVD
Target sequence (P55212 194-293 limits assumed): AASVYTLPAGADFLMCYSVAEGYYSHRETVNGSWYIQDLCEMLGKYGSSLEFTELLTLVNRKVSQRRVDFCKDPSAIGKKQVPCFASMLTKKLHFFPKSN
SUMO1-SIM PPI: SUMO1-SIM interaction modulation; SUMO1 binding to a labelled peptide, TR-FRET, 1 h; inhibition, % at 20 µM; actives 0.33% (n = 360,000); in the data active = inhibition above about 37%
LMPTP inh: blocks human LMPTP phosphatase. inhibition, % at 20 µM. AID 651560. actives 0.22% (n = 360,000). recombinant LMPTP-A, OMFP fluorogenic substrate, fluorescence intensity. P24666;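 active = compounds that cut the enzyme signal by at least half of the control window in the single-dose screen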;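 note: plate controls were DMSO wells with enzyme plus substrate for no effect and substrate without enzyme for full effect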
Target sequence (P24666 whole entry, looked up): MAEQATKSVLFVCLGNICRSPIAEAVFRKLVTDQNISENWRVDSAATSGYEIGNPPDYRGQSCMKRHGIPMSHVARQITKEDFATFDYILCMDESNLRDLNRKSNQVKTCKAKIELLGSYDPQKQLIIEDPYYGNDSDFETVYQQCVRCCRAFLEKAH
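Assay system: LMPTP-A phosphatase enzyme | Input: 0.625 nM enzyme | Also added: Fluorogenic phosphatase substrate OMFP at 400 µM final | Compound dosing: One test concentration per compound, 20 µM, with 3% DMSO overall | Schedule: 50 min enzyme reaction at room temperature, protected from light | Signal: Fluorescence intensity | Benchmarks: no-enzyme and uninhibited controls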
Scp-1 inhibitor: blocks human Scp-1 phosphatase activity. Q9GZU7. Recombinant Scp1, phosphopeptide, malachite green phosphate absorbance. inhibition, % at 20 µM. actives 0.88% (n = 340,000);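 active = inhibition above about 50% at 20 µM, limit read from the data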;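 note: plate controls were DMSO wells with enzyme for no effect and wells lacking enzyme for full effect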
Target sequence (Q9GZU7 76-261 limits assumed): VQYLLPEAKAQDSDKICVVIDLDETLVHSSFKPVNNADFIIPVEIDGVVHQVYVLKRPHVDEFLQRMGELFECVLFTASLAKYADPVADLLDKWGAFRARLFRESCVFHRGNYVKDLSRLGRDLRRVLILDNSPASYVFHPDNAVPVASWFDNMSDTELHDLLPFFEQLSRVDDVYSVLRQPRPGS
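Material – SCP-1 phosphatase catalytic domain, residues 76-261 · Buffer or medium – Acidic Tris acetate buffer with magnesium and detergent · Also added – Phospho 17-mer peptide substrate · Compound – single 20 µM dose, 1% DMSO · Times – 45 min room-temperature reaction, 5 min colour, 30 min stabiliser · Technique – Phosphate-binding colour reagent, absorbance read at 630 nm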
DNMT1 block: inhibitors of human DNMT1; P26358; DNMT1 molecular beacon, Hinp1I cleavage, fluorescence; inhibition (reported as % activation of signal), % at 10 µM; actives 0.83% (n = 360,000); in the data active = inhibition above about 50%
STEP block: inhibitors of human striatal-enriched phosphatase STEP | recombinant STEP, OMFP fluorogenic substrate, fluorescence | actives 0.25% (n = 360,000) | inhibition, % at 20 µM;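 active = inhibition at 20 µM, scaled per plate between control wells, above about 37%, limit read from the data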;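 note: 0% = DMSO with enzyme and substrate and 100% = substrate only without enzyme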
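System: isolated STEP enzyme; schedule: 20 min enzyme reaction at room temperature, protected from light; medium: Bis-Tris buffer pH 6.0, 2.5 mM DTT, 0.005% Tween 20; signal: fluorescence, 480/540 nm; dosing: single compound dose of 20 µM, 1% DMSO final; also added: OMFP substrate, 25 µM final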
Scp1 confirm: confirmation of human Scp-1 phosphatase inhibitors. shares compounds with Scp-1 inhibitor. recombinant SCP-1 catalytic domain, phosphate release, malachite green absorbance. inhibition, % at 20 µM. actives 61% (n = 2,500). AID 540281;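 note: plate controls were DMSO with enzyme for no effect and buffer wells lacking enzyme for full effect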
MG interference: counter-screen for Scp-1 inhibitors: colorimetric interference; Colorimetric interference counterscreen, malachite green absorbance 630 nm; 2,500 tested, under 10 active; shares compounds with Scp-1 inhibitor; apparent inhibition (interference), % at 20 µM; AID 540313;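 note: compounds added after enzyme reaction finished so only phosphate colour detection is probed; plate controls were DMSO wells with completed Scp-1 reaction for no effect and substrate wells lacking enzyme for full effect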
Scp1 DSF: binds human Scp-1, shifting its melting temperature; shares compounds with Scp-1 inhibitor; Recombinant SCP1, Sypro Orange thermal shift Tm; thermal shift relative to vanadate control, % at 40 µM; actives 25% (n = 1,500); AID 540329;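 active = substances whose mean melting-temperature shift, as a percentage of the reference inhibitor's shift, reaches about 5.3%, limit read from the data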;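 note: 0% = Tm of DMSO wells and 100% = Tm with sodium orthovanadate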
* hit, by the source's call. Only some compounds are listed: those with a hit (about 1.7% of all), similar ones and a draw of the others.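 Rule for the calls, unless noted: active = inhibition of at least 30% at 20 µM; inactive = the rest.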

For Cc1ccc(-c2csc3ncn(CC#N)c(=O)c23)cc1C the results were Casp6 inh 5.2, SUMO1-SIM PPI 22.6, LMPTP inh 11.3, Scp-1 inhibitor 48.1, DNMT1 block 20.7 and STEP block 19.8.
For COc1ccc(NC(=O)C2CCN(c3cnccn3)CC2)cc1OC the results were Casp6 inh 0.8, SUMO1-SIM PPI -4.4, LMPTP inh -0.4, Scp-1 inhibitor -3.4, DNMT1 block 0.8 and STEP block -1.6.
Cc1nnsc1-c1c(C(=O)O)c(C)nn1-c1ccc(OC(F)(F)F)cc1 was read as Casp6 inh 0.7, SUMO1-SIM PPI 2.7, LMPTP inh -1.1, Scp-1 inhibitor 91.1*, DNMT1 block 0.0, STEP block 0.0, Scp1 confirm -7.8 and MG interference -10.7.
`c1ccc(CNc2ncnc3ccccc23)cc1` gave SUMO1-SIM PPI -3.7, LMPTP inh 13.4, Scp-1 inhibitor -5.2, DNMT1 block -1.0 and STEP block -1.9.
COCCN1C(=O)c2oc3ccccc3c(=O)c2C1c1ccc(OC)c(OC)c1 (stereo unspecified) was read as Casp6 inh -3.7, SUMO1-SIM PPI -5.4, LMPTP inh -0.9, Scp-1 inhibitor 60.0*, DNMT1 block 5.0, STEP block -2.4, Scp1 confirm 43.7*, MG interference -5.4 and Scp1 DSF -8.2.
Screening Cc1cccc2cc(C(c3nnnn3C(C)(C)C)N(Cc3ccco3)CC3CCCO3)c(=O)[nH]c12 (stereo unspecified) returned SUMO1-SIM PPI 4.1, LMPTP inh 17.6, Scp-1 inhibitor 61.0*, DNMT1 block 6.9, STEP block 2.9, Scp1 confirm 52.5*, MG interference -6.5 and Scp1 DSF -2.3.
Screening O=C(NCC[C@@H]1CC[C@H](NC(=O)C2CCCCC2)[C@H](CO)O1)Nc1ccc(Cl)cc1 returned Casp6 inh 0.3.
C[C@@H]1CCCCO[C@H](CN(C)S(=O)(=O)c2ccc(Cl)cc2)[C@H](C)CN([C@@H](C)CO)C(=O)c2cc(NC(=O)Nc3cccc4ccccc34)ccc2O1 was read as Casp6 inh 2.1.
`CCn1cc(/C=C(\NC(=O)c2ccccc2OC)C(=O)NCCCN2CCOCC2)c2ccccc21` gave Casp6 inh 2.9, SUMO1-SIM PPI -4.8, LMPTP inh -2.2, Scp-1 inhibitor -8.0, DNMT1 block -0.8 and STEP block 1.3.
For Cc1cc(SCC(=O)N/N=C/c2ccc(O)c(O)c2O)c(C)cc1Br the results were SUMO1-SIM PPI 3.1, LMPTP inh 11.5, Scp-1 inhibitor -14.3, DNMT1 block -12.8 and STEP block 3.2.
`CCOC(=O)C1CCN(C(=O)CCCCn2c(=O)[nH]c3ccccc3c2=O)CC1` gave SUMO1-SIM PPI -2.0, LMPTP inh -0.1, Scp-1 inhibitor 68.2*, DNMT1 block 1.6, STEP block -0.4, Scp1 confirm -15.3 and MG interference -6.8.
Screening O=C(CSc1nc2ccccc2s1)N1CCCCC1 returned Casp6 inh -1.5, SUMO1-SIM PPI 2.5, LMPTP inh -0.6, Scp-1 inhibitor -9.4, DNMT1 block -1.5 and STEP block 1.7.
For Cc1cc(N/N=C/c2ccc(N(C)C)cc2)c2ccccc2n1 the results were Casp6 inh 0.4, SUMO1-SIM PPI 2.6, LMPTP inh 0.2, Scp-1 inhibitor -3.5, DNMT1 block -7.4 and STEP block -1.0.
Screening O=C1C(C=NC2CC2)=C(O)c2ccccc21 returned SUMO1-SIM PPI -7.5, LMPTP inh -0.1, Scp-1 inhibitor -3.4, DNMT1 block -2.5 and STEP block 1.1.
O=C(NCCN1C(=O)S/C(=C\c2ccccc2Cl)C1=O)C1=COCCO1 was read as Casp6 inh -1.2, SUMO1-SIM PPI -27.2, LMPTP inh -1.3, Scp-1 inhibitor -5.7, DNMT1 block 0.9 and STEP block 12.4.
COc1ccc(CC(=O)NNC(=O)COc2ccc3ccccc3c2)cc1 was read as Casp6 inh -1.9, SUMO1-SIM PPI -1.1, LMPTP inh 16.3, Scp-1 inhibitor 57.0*, DNMT1 block 41.1, STEP block 1.9, Scp1 confirm 51.6*, MG interference -13.6 and Scp1 DSF -16.9.
Screening Cc1cc(C)n(-c2ccc(Oc3ccccc3)c(S(=O)(=O)O)c2)n1 returned Casp6 inh 19.3, SUMO1-SIM PPI 0.7, LMPTP inh 3.9, Scp-1 inhibitor 64.8*, DNMT1 block 28.4, STEP block 37.0, Scp1 confirm 46.9*, MG interference -17.5 and Scp1 DSF -4.1.
For O=C(Cc1ccc(Br)cc1)NNC(=O)Nc1ccc(Cl)cc1 the results were Casp6 inh 20.4, SUMO1-SIM PPI 3.1, LMPTP inh -0.4, Scp-1 inhibitor 63.4*, DNMT1 block 26.1, STEP block 0.9, Scp1 confirm 62.0*, MG interference -3.2 and Scp1 DSF 3.7.
`O=C(N/N=C/c1cn(-c2cccs2)nc1-c1ccccc1)c1ccccc1O` gave SUMO1-SIM PPI 17.6, LMPTP inh 4.5, Scp-1 inhibitor 71.6*, DNMT1 block -18.4, STEP block 0.2, Scp1 confirm 26.8 and MG interference -24.4.
